Experimental findings from paper PMC3742633 (Molecular cancer therapeutics, 2013) are described below.

For orientation: GI50 means the concentration that inhibits growth by half. The term IC50 denotes the concentration needed to halve the response being measured.

In one test the target is phosphoglucoseisomerase (Homo sapiens, UniProt P06744). The test can be described thus: Activity of purified phosphoglucoseisomerase. The class given is biochemical. The note with it: up to 100 μM; data not shown.
Another test relates to OVCAR-3. The test can be described thus: NCI 60 cell line screen, Sulforhodamine B Assay. The class given is cell-based. As to conditions: Homo sapiens, OVCAR-3, 48 h. Put shortly:
(§1)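 Run through the NCI-60 screening service: human cancer cell lines exposed to test compound for 48 h. Growth read as cellular protein content by sulforhodamine B staining, and GI50 derived from this.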

For the next test, the system named is UACC-257. The test can be described thus: NCI 60 cell line screen, Sulforhodamine B Assay. The class given is cell-based. The note with it: Homo sapiens, UACC-257, 48 h. The method, boiled down: (§2)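 Run through the National Cancer Institute 60 cell line screening service on its panel of 59 human cancer lines in vitro. Cytostatic/toxic effect was read as cellular protein content (sulforhodamine B) over 48 h.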

In a further test the test system is SW-620. The test can be described thus: NCI 60 cell line screen, Sulforhodamine B Assay. The class given is cell-based. The note with it: Homo sapiens, SW-620, 48 h. The method, boiled down: as §2
The test system of another test is HCT-15. The test can be described thus: NCI 60 cell line screen, Sulforhodamine B Assay. The class given is cell-based. The note with it: Homo sapiens, HCT-15, 48 h. Put shortly:
as §1

For another test, the system named is HCT-116. The test can be described thus: NCI 60 cell line screen, Sulforhodamine B Assay. In kind it is cell-based. The note with it: Homo sapiens, HCT-116, 48 h. Put shortly: as §1
A further test relates to MALME-3M. The test can be described thus: NCI 60 cell line screen, Sulforhodamine B Assay. In kind it is cell-based. As to conditions: Homo sapiens, 48 h. The method, boiled down: as §1
The test system of another test is SK-OV-3. The test can be described thus: NCI 60 cell line screen, Sulforhodamine B Assay. In kind it is cell-based. As to conditions: Homo sapiens, SK-OV-3, 48 h. Put shortly:
as §2

The subject of another test is HL-60(TB). The test can be described thus: NCI 60 cell line screen, Sulforhodamine B Assay. As to conditions: Homo sapiens, HL-60, 48 h. In kind it is cell-based. The method, boiled down:
as §1

The next test concerns U-87 glioblastoma cells. The test can be described thus: U-87 MG xenograft tumor growth. As to conditions: 25 mg/kg i.p. every 3 days × 4; compared with temozolomide. The class given is in vivo, Balb/C athymic mice. Put shortly: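 U-87 MG cells from exponential culture (DMEM, 10% FCS) were washed and resuspended in PBS, and 1×10^6 cells were injected s.c. into 20 g Balb/C athymic mice. At 150–200 mg, tumours were randomised to DMSO, test compound (25 mg/kg i.p. every 3 days ×4) or temozolomide (30 mg/kg p.o., 3 days on/3 off). Blinded daily caliper mass = width²×length/2. Two experiments, n=8/group, mean±SD, unpaired two-tailed t-test.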

The test system of a further test is hexokinase. The test can be described thus: Activity of purified hexokinase. The class given is biochemical. As to conditions: up to 100 μM; data not shown.
Test [1] concerns the target recombinant human PFKFB3 protein (Homo sapiens, UniProt Q16875). The test can be described thus: Recombinant PFKFB3 kinase assay. In kind it is biochemical.

Molecules are shown by their SMILES.

Chain of recombinant human PFKFB3 protein (Q16875 whole entry): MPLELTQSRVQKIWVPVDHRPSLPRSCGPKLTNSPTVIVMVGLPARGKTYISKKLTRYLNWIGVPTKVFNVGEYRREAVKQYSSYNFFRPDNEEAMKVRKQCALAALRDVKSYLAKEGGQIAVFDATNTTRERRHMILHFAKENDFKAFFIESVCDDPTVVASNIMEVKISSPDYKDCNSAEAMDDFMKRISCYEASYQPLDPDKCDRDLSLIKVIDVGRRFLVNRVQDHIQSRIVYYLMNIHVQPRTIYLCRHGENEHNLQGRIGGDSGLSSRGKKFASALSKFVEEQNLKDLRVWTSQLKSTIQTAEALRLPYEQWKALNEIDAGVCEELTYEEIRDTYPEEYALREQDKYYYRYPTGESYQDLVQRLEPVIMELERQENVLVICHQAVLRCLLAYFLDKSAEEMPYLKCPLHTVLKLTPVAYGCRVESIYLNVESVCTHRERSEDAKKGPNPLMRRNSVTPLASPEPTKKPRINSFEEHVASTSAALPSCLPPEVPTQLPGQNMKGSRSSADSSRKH

As for `O=C(C=Cc1ccc2ccccc2n1)c1ccncc1` [PFK15, 1-(4-pyridinyl)-3-(2-quinolinyl)-2-propen-1-one], the “inhibition of activity of purified phosphoglucoseisomerase” value against phosphoglucoseisomerase is on record as “not inhibit”. Further, the concentration for 50% growth inhibition (GI50) in the test on OVCAR-3 was 3.16 µM; with UACC-257, 3.98 µM; in the test on SW-620, 1.7 µM; with HCT-15, 1.1 µM; with HCT-116, 1.32 µM; in the test on MALME-3M, 3.31 µM. The results for the GI50 in the test with SK-OV-3 and in the test on HL-60(TB) were 15.1 µM and 2.04 µM, respectively. Moreover, in the test with U-87 glioblastoma cells, the “activity against glioblastoma growth (U-87 MG)” value is listed as “lower than that observed by temozolomide”. In addition, the “inhibition of activity of purified hexokinase” value in the test with hexokinase is given as “not inhibit”. In test [1], the IC50 was 0.207 µM. In addition, the “fold more activity against PFKFB3 than 3PO” value in [1] (relative to 3PO) is listed as “approximately 100 fold”.
